FID counter: fluorescent intercalator displacement, NS3 helicase counter-screen; DNA fluorescent intercalator displacement, fluorescence; AID 1845; inhibition, % at 7.9 µM; 290,000 tested, 0.17% active; in the data active = inhibition above about 37%;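 note: higher means more ethidium bromide displaced from hairpin DNA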
HCV NS3 hel inh: blocks Hepatitis C virus NS3 helicase unwinding; NS3 helicase DNA unwinding, Cy5 molecular beacon fluorescence; 290,000 tested, 0.56% active; inhibition, % at 10.9 µM;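 active = inhibition above the mean of all tested compounds plus 3 SD, set per campaign, cut at about 35% in these data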
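assay system = NS3 helicase fragment of HCV | buffer or medium = MOPS pH 6.5, MgCl2, DTT, Tween20, BSA | timing = 60 min unwinding reaction at 25 °C after ATP addition | signal = Cy5 beacon fluorescence read at start and 1 h | read-out basis = % inhibition of unwinding | control set = low DMSO, high thioflavine S at 110 µM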
FGF22 binding: FGF22 (human) thermal shift binding | Q9HCT0 | recombinant FGF22 thermal shift, SYPRO orange fluorescence; percent of sucrose octasulfate shift, DMSO zero | activity (Tm shift, normalised), % at 9.99 µM | 340,000 tested, 1.5% active;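 active = mean Tm shift, scaled 0 neutral to 100 positive control, at about 1.3% or above, every replicate too, limit read from the data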
Target sequence (Q9HCT0 whole entry, looked up): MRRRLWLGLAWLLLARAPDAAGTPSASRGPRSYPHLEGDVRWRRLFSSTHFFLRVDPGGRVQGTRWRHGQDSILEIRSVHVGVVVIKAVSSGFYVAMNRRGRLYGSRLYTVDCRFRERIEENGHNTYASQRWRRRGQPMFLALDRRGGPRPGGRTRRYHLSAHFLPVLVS
ZTA DNA inh: blocks Epstein-Barr virus ZTA, an EBNA-1 counter-screen. P03206. ZTA-DNA binding, fluorescence polarization. inhibition, % at 11 µM. 320,000 tested, 0.15% active. AID 2234; in the data active = inhibition above about 33%
Target sequence (P03206 whole entry, looked up): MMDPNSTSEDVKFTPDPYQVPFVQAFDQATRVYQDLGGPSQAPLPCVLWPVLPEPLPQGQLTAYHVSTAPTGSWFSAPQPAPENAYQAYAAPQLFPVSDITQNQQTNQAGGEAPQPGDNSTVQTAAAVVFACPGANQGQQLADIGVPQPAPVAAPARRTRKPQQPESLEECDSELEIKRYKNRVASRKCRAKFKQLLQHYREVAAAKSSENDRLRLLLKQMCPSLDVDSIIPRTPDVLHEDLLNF
EBNA-1 inh: blocks EBNA-1 binding to DNA. EBNA-1 DNA binding, fluorescence polarization. inhibition, % at 14.8 µM. 300,000 tested, 0.34% active; in the data active = inhibition above about 28%
NR3A LBD binder: NR3A (human) ligand-binding domain modulation; NR3A LBD differential scanning fluorimetry, Tm shift; 0% = protein alone, 100% = glycine-bound protein; Tm shift relative to glycine control, % at 25 µM; 340,000 tested, 2.5% active;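 active = melting temperature shift of at least 10% of the positive control shift, at one fixed dose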
A number is an active result; - = inactive; . = not tested or not shown. A selection: hits, their analogues and other compounds. The true share with any hit is near 3.6%.

SMILES | FID counter | HCV NS3 hel inh | FGF22 binding | ZTA DNA inh | EBNA-1 inh | NR3A LBD binder
CC(C)N(C(=O)CSc1nn2c(=O)c(C(C)(C)C)nnc2s1)c1ccccc1 | - | - | . | - | - | -
COCCn1c(SCC(=O)N2CCc3ccccc3C2)nc2cc(Cl)ccc2c1=O | - | - | . | - | - | -
N#CCCn1cc(C(=O)NCc2ccccc2)c(-c2cccs2)n1 | - | - | 43 | - | - | -
CCOc1ccc(CCNC(=O)CCOc2cc(C)ccc2C)cc1OCC | - | - | 1.9 | - | - | -
COc1ccc(CC(=O)OCC(=O)Nc2cc(S(=O)(=O)N3CCOCC3)ccc2N2CCCC2)cc1 | - | - | 43 | - | - | -
COc1ccc(-c2ccc(C#N)c(SCC(=O)OCc3ccccc3)n2)cc1OC | - | - | . | - | - | -
COc1ccc(OC)c(C(=O)c2ccccc2)c1 | - | - | - | - | - | .
Cc1noc(C)c1NC(=O)N(C)C[C@@H]1OCCCC[C@@H](C)Oc2ccc(NC(=O)Nc3ccc(F)cc3)cc2C(=O)N([C@H](C)CO)C[C@H]1C | . | . | - | . | . | .
Cc1ccc(-c2csc(NC(=O)CSc3nc4ccccc4[nH]3)n2)cc1 | - | - | . | . | . | 20
COc1ccccc1[N+](=O)[O-] | . | . | - | - | . | -
Cc1ccc(CNC(C)(C)CO)cc1 | - | - | . | - | - | -
CC(=O)Nc1cccc(/C(C)=N/Nc2nc3ccccc3s2)c1 | - | - | 43 | - | - | 31
CCC(NC(=O)CCc1ccccc1)c1ccccc1 (stereo not given) | - | - | - | - | - | -
O=S(=O)(c1cccc(Cl)c1)N1CCC(c2nc3ccccc3[nH]2)CC1 | - | - | - | - | - | 27
O=C(CSc1nc2ccccc2c(=O)[nH]1)Nc1ccccc1N1CCOCC1 | - | - | - | - | - | -
CCCNC(=O)N1[C@H](C#N)[C@H](c2ccc(-c3cccc(OC)c3)cc2)[C@@H]1CO | . | . | - | . | . | .
C[C@H](CO)N1C[C@H](C)[C@@H](CN(C)C(=O)NC2CCCCC2)Oc2c(NC(=O)C3CCOCC3)cccc2C1=O | . | . | - | . | . | .
N#Cc1cc(-c2ccccc2)nc(N2CCNCC2)n1 | - | - | - | - | - | 11
C=CCCC(=O)Nc1nc(C)c(-c2csc(Nc3ccc(Cl)cc3Cl)n2)s1 | - | - | - | - | - | 12
CN(c1ccc(OCC(=O)OCc2nnc(-c3ccccc3)o2)cc1)S(=O)(=O)c1ccc(Cl)cc1 | . | . | - | - | - | -
CC(C)Oc1ccc(C(=O)Nc2ccc(Cl)c(S(=O)(=O)Nc3ccc(Cl)cc3)c2)cc1 | - | - | . | - | - | 20
CO[C@@H]1CN(C)C(=O)c2cc(NS(=O)(=O)c3cccc(Cl)c3)ccc2OC[C@@H](C)NC[C@H]1C | . | . | - | . | . | .
COc1ccc2c3c(n(C)c2c1)[C@H](CO)N(CC1CC1)CC31CN(S(=O)(=O)c2cn(C)cn2)C1 | . | . | - | . | . | .
C[C@@H]1CN([C@@H](C)CO)C(=O)c2cc(C#C[C@@H](C)O)cnc2O[C@H]1CN(C)C(=O)Cc1ccncc1 | . | . | - | . | . | .
COc1cc2c(cc1OC)C1=NC(=O)CN1C(SCc1ccccc1C)=N2 | - | - | . | - | - | 26
SMILES | FID counter | HCV NS3 hel inh | FGF22 binding | ZTA DNA inh | EBNA-1 inh | NR3A LBD binder
Cn1nnc2cc(C(=O)Nc3ccc4ccccc4c3)ccc21 | - | - | - | - | - | 21
COCc1cc(C)nc(SCc2nc3ccccc3c(=O)[nH]2)c1C#N | - | - | 43 | - | - | -
OC(COc1ccc(F)cc1Cl)CN1CCC(Cc2ccccc2)CC1 (stereo not given) | 39 | - | - | - | - | -
CCCCOc1ccc(C(=O)N/C(=C\c2cccc([N+](=O)[O-])c2)C(=O)OCCC)cc1 | - | - | . | - | - | -
COc1cccc(S(=O)(=O)NCc2ccc(C(=O)Nc3ccc(Cl)cc3)cc2)c1 | - | - | - | - | - | -
COc1ccc(/C=N\NC(=O)c2ccc(F)cc2)cc1COc1cc(F)ccc1[N+](=O)[O-] | - | - | - | . | . | -
O=C(Nc1cccc(F)c1)c1ccccc1 | - | - | . | - | - | -
CC1CCc2c(sc(NC(=O)Cn3nc(C(F)(F)F)c4c3CCCCC4)c2C#N)C1 (stereo not given) | - | - | . | - | - | 15.6
